Cneo AK release – Cryptococcus neoformans lysis via adenylate kinase release. 0.2% of 360,000 active. lysis activity, % at 15 µM. C. neoformans lysis, adenylate kinase release luminescence, 4 h; normalised: neutral wells 0, clomiphene wells 100;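 active means mean lysis activity across replicates of at least 80%, whatever share of replicates individually reach that level; inactive means mean lysis activity below 80%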
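Material – Cryptococcus neoformans yeast cells · Quantity – 5 × 10^6 yeast cells/mL · Buffer or medium – YPD medium · Compound – single dose · Timing – 4 h static compound exposure, 37 °C, read 1 h post-reagent · Signal – adenylate kinase release luminescence · Read-out basis – lysis from increased AK signal · Benchmarks – Clomiphene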
Efflux pump mplx – antifungal efflux pump inhibition, Nile Red retention. S. cerevisiae Candida pump triplex. inhibition, % at 10 µM. 0.44% of 330,000 active;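 active means plate passing quality check with inhibition over a set limit, or well fluorescence over plate mean plus 4 SD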;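 further: Nile Red retained in pooled yeast measured as flow cytometry median fluorescence; 0% = buffer negative control and 100% = Enniatin B positive control; higher means more Nile Red kept so more efflux inhibition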
SUMO Mot1 rescue – SUMOylation pathway inhibition by Mot1-301 growth rescue; S. cerevisiae Mot1-301 growth rescue, ATP luminescence, 38.5C; percent above DMSO median, 100 means doubled; growth rescue, % at 18.8 µM; 1% of 320,000 active;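 active means every valid replicate shows activation above 250% relative to neutral control wells; inactive means the rest, any valid replicate at or below 250%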;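 further: OY570 slx delta 5 strain wells were the positive control but not used for scaling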
C2C12 statin – suppression of simvastatin myotoxicity. C2C12 myotubes + simvastatin, ATP luminescence, 48 h; scaled: DMSO 0, geranylgeraniol control 100. rescue of ATP level, % at 7.49 µM. 0.78% of 330,000 active. AID 602340;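 active means mean ATP rescue above about 67%, or every replicate alone reaching that limit, limit read from the data, passing the limit was not always enough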;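 further: myotubes were challenged with 10 µM simvastatin during compound exposure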
Yeast Mot1 SUMO – SUMO pathway inhibitors in yeast Mot1-301 growth; S. cerevisiae Mot1-301 galactose growth, ATP luminescence, 24 h; -100 = growth of slx-deleted rescue strain; growth activity, percent, % at 42 µM; shares compounds with SUMO Mot1 rescue; 2,300 tested, under 10 active; AID 493004;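 active means Signal drops as the depositor expects, and the fitted half-maximal dose is no more than ten times the top valid tested dose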;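 further: more negative values mean stronger growth rescue toward the control strain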
Active calls of the source: *; x = not tested or not shown; + = active, no number; [ ] = remark or other dose. In the library only some 1.8% were active in any assay of this set; here they are far more common.

SMILES	Cneo AK release	Efflux pump mplx	SUMO Mot1 rescue	C2C12 statin	Yeast Mot1 SUMO
CC[C@@H]1C/C=C\Cc2ccccc2[C@H](C(=O)C[C@@H](O)CC(C)=O)OC1=O	-2	1	497*	8	-1
CCc1cc2c(=O)c(-c3nc4ccccc4n3C)c(C)oc2c(CN2CCOCC2)c1O	4	0	520*	-36	-1
O=C(Nc1nc(-c2ccc(S(=O)(=O)N3CCOCC3)cc2)cs1)c1ccccc1	x	0	-5	0	x
CCNc1cc(=O)n(C)c(=O)n1C	-1	0	-9	-10	x
CCN(CC)c1nc2c(c(=O)[nH]c(=O)n2C)n1CCOc1ccccc1	2	0	710*	11	0
O=c1[nH]cnc2cc(Cl)ccc12	-3	0	+	-5	0[21 µM]
CC[C@H](C)[C@H](NC(=O)OCc1ccccc1)C(=O)OCC(=O)N1CCN(c2ccc(OC)cc2)CC1	0	x	x	5	x
O=C(Cc1csc(-c2cccc(F)c2)n1)Nc1cccc(S(=O)(=O)NC2=NCCC2)c1	-2	x	x	4	x
O=C(CCc1nc2sc3c(c2c(=O)[nH]1)CCCC3)N1CCN(c2ccccc2)CC1	x	0	772*	4	0
Clc1ccccc1-c1ccc2ncnc(NCc3cccs3)c2c1	26	0	411*	-23	-3
C[C@H]1CN([C@@H](C)CO)C(=O)c2cc(C#CCc3ccccc3)cnc2O[C@H]1CN(C)C(=O)C1CCOCC1	-5	x	x	2	x
O=C(NCC1CCN(Cc2ccccc2Cl)CC1)Nc1ccccc1F	1	0	606*	-5	0
Cc1noc(C)c1NC(=O)N[C@H]1C=C[C@H](CC(=O)NCc2ccc(Cl)c(Cl)c2)O[C@@H]1CO	-4	x	x	5	x
NC(=O)c1ccc(-c2nnn(CC(=O)N(C3CCCC3)C3CCS(=O)(=O)C3)n2)cc1 (centres undefined)	0	0	9	4	x
CC(C)C1C(=O)CC(c2ccccc2)NC1c1ccccc1 (centres undefined)	-2	0	15	-8	x
CCc1cc2c(=O)c(-c3nc4ccccc4[nH]3)coc2c(CN2CCCCC2C)c1O (centres undefined)	0	0	121	x	x
O=S(=O)(c1ccc(F)cc1)N1C[C@H]2[C@@H](c3ccccc31)[C@H](CO)N2Cc1ccc2c(c1)OCO2	8	x	x	49	x
Cc1ccc(S(=O)(=O)Cn2nnnc2CN(Cc2ccco2)Cc2cccs2)cc1	0	1	-9	8	x
CC[C@H]1C/C=C\Cc2ccccc2[C@H](C(=O)C[C@@H](O)CC(C)=O)OC1=O	-2	0	-16	0	x
CN(C)S(=O)(=O)N1CCc2ccccc2C1	0	0	+	6	0
COC(=O)C[C@@H]1C[C@@H]2c3cc(NC(=O)c4ccc5c(c4)OCO5)ccc3O[C@@H]2[C@H](CO)O1	4	x	x	2	x
C[C@H]1CN([C@@H](C)CO)S(=O)(=O)c2ccc(C#CC3CCCC3)cc2O[C@H]1CN(C)Cc1cccnc1	13	x	x	-22	x
COc1ccc(CNS(=O)(=O)c2ccc3c(c2)CCN3C(=O)C2CCC2)cc1	0	0	412*	113*	0
CCCCCC(=O)NNC1=NCC(Cc2cccc(Cl)c2)S1 (centres undefined)	x	0	734*	x	1
C=CCNc1nnc(SC2CC(=O)N(c3ccc(OCCC)cc3)C2=O)s1 (centres undefined)	9	0	+	-13	-2
SMILES	Cneo AK release	Efflux pump mplx	SUMO Mot1 rescue	C2C12 statin	Yeast Mot1 SUMO
COc1cc(/C=N/NC(=O)c2ccncc2)ccc1OC(=O)c1ccco1	-4	0	404*	20	0
Cc1ccccc1OCc1nc(-c2ccccc2)no1	-4	0	390*	x	-1
Cc1ccc(NC(=S)NC(NC(=O)c2ccccc2C)C(Cl)(Cl)Cl)c(C)c1 (centres undefined)	1	0	627*	16	0
COc1ccc(C(=O)CSc2nnc(CNC(=O)c3ccccc3)n2C)cc1	0	-12	397*	x	1
CCN(C(=O)CN1C(=O)NC2(CCc3ccccc32)C1=O)C1CCCCC1 (centres undefined)	-5	0	4	20	x
CC(=O)Oc1ccc2c(C)cc(=O)oc2c1	x	0	2	x	x
CC(=O)c1ccc(NC(=O)CSc2nnc(-c3ccco3)o2)cc1	-2	0	426*	-4	0
Cc1c(NC(=O)C(C)OC(=O)c2c3c(nc4ccccc24)CCC3)c(=O)n(-c2ccccc2)n1C (centres undefined)	x	0	8	x	x
O=C(O)CSc1nc2c(c(=O)[nH]1)CCCC2	x	0	-13	x	x
CCCCCCOc1ccc(N2C(=O)CC(N3CCC(C(=O)OCC)CC3)C2=O)cc1 (centres undefined)	-12	0	553*	1	0
O=C(O)c1ccc(N=C2NC(=O)C(CO)(CO)S2)cc1	6	0	767*	1	0
COC(=O)[C@H](CC(C)C)NS(=O)(=O)N[C@@H](CC(C)C)C(=O)OC	3	0	2	6	x
Cc1sc2nc(N)sc2c1C	-2	0	+	x	0
CN(CC(=O)Nc1sccc1C#N)Cc1ccccc1	-1	0	487*	x	0
CC(/C=C/c1ccccc1)=N\NC(=O)CNC(=O)c1ccccc1Cl	x	0	-3	x	x
COc1cc(CNCCN2CCOCC2)ccc1OCc1ccccc1Cl	x	0	453*	-16	0
N#Cc1cc2c(nc1SC1CCCCC1O)CCCC2 (centres undefined)	1	0	485*	16	1
COc1ccccc1/C=C/CN1CC(C)OC(C)C1 (centres undefined)	0	0	192	-5	x
NS(=O)(=O)c1ccc(CCNC(=O)c2ccc([N+](=O)[O-])s2)cc1	1	0	389*	57	1
Cc1cc(C)c(S(=O)(=O)c2cccc(C)c2C)c(=O)[nH]1	-5	0	415*	7	0
CCN(CC)/C(=N\S(=O)(=O)c1ccc(F)cc1)c1ccccc1	-4	0	551*	-3	0[21 µM]
COCC(C)n1c(C)cc(C(=O)CSc2ccc(NC(C)=O)cc2)c1C (centres undefined)	-2	0	+	1	0
O=C(O)c1ccccc1-c1ccccc1C(=O)Nc1ccc2c(c1)C(=O)c1ccccc1-2	-1	x	x	7	x
O=C(C[C@H]1C[C@@H]2c3cc(NS(=O)(=O)c4ccccc4)ccc3O[C@@H]2[C@H](CO)O1)NC1CCCC1	0	x	x	5	x
O=C(O)COc1ccc(=O)n(-c2ccccc2)n1	0	0	+	x	0
CCOc1ccc(S(=O)(=O)Nc2ccc(C(=O)NCC3CCCO3)cc2)cc1 (centres undefined)	-2	1	-8	12	x
COc1ccc(S(=O)(=O)NCC(=O)N(CC(=O)NCC2CCCO2)c2ccccc2C)cc1 (centres undefined)	0	0	921*	3	1
Cc1cccc(C)c1NC(=S)N(CCN(C)C)C(C)c1ccccn1 (centres undefined)	x	0	8	x	x
COc1ccc(-c2cc(=O)c3cc(O)ccc3o2)cc1	-4	0	554*	14	0

From PubChem
